Bioassay records deposited in PubChem by Broad Institute.
INS-1E rescue: rescue of cytokine-induced death in INS-1E beta cells | INS-1E cytokine-induced death, ATP luminescence, 48 h; normalised: neutral wells 0, positive control 100 | protection from cytokine-induced ATP loss, % at 10 µM | 0.1% of 20,000 active;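 active = mean replicate protection from cytokine-induced ATP loss at least 50% and at least 75% of replicates each reaching 50%; inconclusive = meets only one of the two criteria, mean or replicate share; inactive = fails both the mean and replicate share criteria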
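Assay system – rat INS-1E insulinoma cell line · Quantity – 8000 cells per well · Buffer or medium – RPMI without phenol red, 5% FBS · Schedule – 48 h co-treatment, 10 min post-lysis read · Technique – luminescent ATP assay (CellTiter-Glo)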
A1 apoptosis 2: blocks A1, raising caspase activity; MEF A1-2A-BIM cells, caspase-Glo luminescence, 3 h; percent of clofoctol response, DMSO zero; caspase activation, % (concentration not given with the values); 24,000 tested, under 10 active; AID 2465; in the data active = caspase activation above about 5.9%; inconclusive = no clear call, values can overlap the other calls; inactive = below about 2.2%
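Material: mouse embryonic fibroblasts co-expressing A1 and BIM (A1-2A-BIM), primed for A1 dependence / Quantity: 2500 cells/well / Buffer or medium: RPMI-1640 growth medium with 10% FBS / Doses: 50 nL compound per well, pinned / Schedule: 3 h compound exposure at 37 °C / Signal: Caspase-Glo luminescence (DEVD substrate) / Measure: Caspase-3/7 activation, seen as rise in luminescence signal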
T cruzi HTS: intracellular Trypanosoma cruzi inhibition; 4.9% of 22,000 active; activity score (inhibition), % at 5.01 µM; intracellular Trypanosoma cruzi in host cells, plate reader; in the data active = activity score above about 55%; inconclusive = no clear call, values can overlap the other calls;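 also: parasites and compound incubated about four days before reading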
Numbers stand for hits; 0 = inactive; ? = inconclusive; - = no result shown. Many of the other results were omitted from the sample, so hits are more common in it than they were.

SMILES | INS-1E rescue | A1 apoptosis 2 | T cruzi HTS
O=C(NO)c1cccc(C(=O)N/N=C/c2ccc(Br)s2)c1 | 0 | 0 | 0
C[C@@H]1CN([C@H](C)CO)C(=O)c2cc(NC(=O)Nc3cccc4ccccc34)ccc2O[C@H]1CN(C)Cc1ccc(-c2ccccc2)cc1 | 0 | 0 | 86
Cc1ccc(S(=O)(=O)Nc2ccc3c(c2)CC(=O)N([C@@H](C)CO)C[C@H](C)[C@@H](CN(C)Cc2ccc(C(=O)Nc4ccccc4N)cc2)O3)cc1 | 0 | 0 | 0
COc1ccc(CN(C)C[C@H]2Oc3c(NC(=O)c4ccncc4)cccc3C(=O)N([C@@H](C)CO)C[C@@H]2C)cc1 | 0 | 0 | 83
C[C@@H]1CN([C@H](C)CO)C(=O)Cc2cc(NS(=O)(=O)c3ccccc3)ccc2O[C@@H]1CN(C)S(=O)(=O)c1ccc(Cl)cc1 | 0 | - | 68
C[C@@H]1CN([C@H](C)CO)C(=O)c2cccc(NC(=O)c3ccc(-c4nccs4)cc3)c2O[C@H]1CN(C)Cc1ccc(C(=O)O)cc1 | 0 | 0 | 0
CCOc1cc(/C=N/NC(=O)CCCCCCC(=O)OC)ccc1O | 0 | - | 0
C[C@@H]1CN([C@@H](C)CO)C(=O)c2cccc(NC(=O)c3cnccn3)c2O[C@@H]1CN(C)Cc1ccc(Oc2ccccc2)cc1 | 0 | 0 | 0
O=C(CCCCCCC(=O)Nc1ccccc1O)N/N=C/[C@H](O)[C@@H](O)[C@H](O[C@@H]1O[C@H](CO)[C@H](O)[C@H](O)[C@H]1O)[C@H](O)CO | 0 | - | 0
C[C@H](CO)N1C[C@H](C)[C@H](CN(C)Cc2ccc(C(=O)Nc3ccccc3N)cc2)Oc2ccc(NS(=O)(=O)c3ccc(F)cc3)cc2CC1=O | ? | - | 64.4
C[C@@H]1CN([C@@H](C)CO)C(=O)c2cccc(NC(=O)Nc3ccc(C(F)(F)F)cc3)c2O[C@H]1CN(C)C(=O)Nc1ccc(C(F)(F)F)cc1 | 0 | 0 | 72
C[C@H](CO)N1C[C@H](C)[C@H](CN(C)S(=O)(=O)c2ccc(Cl)cc2)Oc2c(NC(=O)c3ccc(-c4nccs4)cc3)cccc2C1=O | 0 | 0 | 63
CCCN(C)C[C@@H]1OCCCC[C@H](C)Oc2ccc(NC(=O)C3CCCCC3)cc2C(=O)N([C@H](C)CO)C[C@@H]1C | - | 0 | -
Cc1ccc(S(=O)(=O)Nc2ccc3c(c2)C(=O)N([C@@H](C)CO)C[C@@H](C)[C@@H](CN(C)Cc2ccc(C(F)(F)F)cc2)O3)cc1 | - | 0 | 0
C[C@@H]1CN([C@H](C)CO)C(=O)c2cc(NS(=O)(=O)c3ccc(Cl)cc3)ccc2O[C@@H](C)CCCCO[C@H]1CN(C)C(=O)Nc1ccc(C(F)(F)F)cc1 | - | 0 | -
C[C@@H]1CN([C@H](C)CO)C(=O)c2cc(NS(=O)(=O)c3ccc(F)cc3)ccc2O[C@@H]1CN(C)Cc1ccc(C(F)(F)F)cc1 | 0 | - | 0
Cc1ccc(S(=O)(=O)Nc2ccc3c(c2)CC(=O)N([C@H](C)CO)C[C@@H](C)[C@@H](CN(C)Cc2ccc(C(=O)Nc4ccccc4N)cc2)O3)cc1 | 0 | 0 | 59.7
O=C(N/N=C/c1ccncc1Br)c1ccccc1O | 0 | 0 | 0
CC(C)NC(=O)N(C)C[C@H]1Oc2c(NC(=O)Nc3ccc4c(c3)OCO4)cccc2C(=O)N([C@H](C)CO)C[C@H]1C | 0 | - | 0
O=C1c2ccccc2C(=O)N1[C@@H]1CCCN(Cc2ccc(OCCO)cc2)C1 | - | 0 | -
COc1cccc(S(=O)(=O)N(C)C[C@@H]2Oc3ncc(C#Cc4ccc(F)cc4)cc3C(=O)N([C@H](C)CO)C[C@@H]2C)c1 | - | 0 | 73
CC(C)NC(=O)Nc1ccc2c(c1)CC(=O)N([C@H](C)CO)C[C@H](C)[C@H](CN(C)Cc1ccc(-c3ccccc3)cc1)O2 | 0 | 0 | 67
COc1ccc(CN(C)C[C@H]2OCCCC[C@H](C)Oc3ccc(NC(=O)Nc4ccc(C(F)(F)F)cc4)cc3C(=O)N([C@H](C)CO)C[C@@H]2C)cc1 | - | 0 | -
C[C@H](CO)N1C[C@H](C)[C@H](CN(C)Cc2ccc(-c3ccccc3)cc2)Oc2ccc(NS(=O)(=O)c3ccc(Cl)cc3)cc2C1=O | 0 | 0 | 56
C[C@H](CO)N1C[C@H](C)[C@@H](CN(C)S(=O)(=O)c2cccs2)OCCCC[C@H](C)Oc2ccc(NC(=O)Nc3ccc(C(F)(F)F)cc3)cc2C1=O | - | 0 | -
SMILES | INS-1E rescue | A1 apoptosis 2 | T cruzi HTS
CC(C)(C)OC(=O)Nc1ccc(/C=N/NC(=O)c2ccc(C(=O)NO)cc2)cc1 | 0 | - | 0
COc1ccc(NCc2ccc(C(=O)Nc3ccccc3[N+](=O)[O-])cc2)cc1OC | - | 0 | -
Cc1ccc(S(=O)(=O)N(C)C[C@@H]2Oc3ccc(NS(=O)(=O)c4ccc(Cl)cc4)cc3C(=O)N([C@H](C)CO)C[C@@H]2C)cc1 | 0 | 0 | 0
COc1ccc(NCc2ccc(C(=O)Nc3ccccc3N)cc2)cc1OC | - | 0 | -
COc1ccc(NC(=O)Nc2ccc3c(c2)C(=O)N([C@H](C)CO)C[C@H](C)[C@@H](CN(C)C(=O)Nc2ccc(C(F)(F)F)cc2)OCCCC[C@@H](C)O3)cc1 | 0 | - | 69
CC(C)(C)NC(=O)C(COCc1ccccc1)OC(=O)c1ccccc1 (stereo not given) | - | 0 | -
C[C@@H]1CN([C@@H](C)CO)C(=O)c2cccc(NC(=O)Nc3ccc4c(c3)OCO4)c2O[C@@H]1CN(C)Cc1ccc(Oc2ccccc2)cc1 | 0 | - | 73
COc1cc(O)cc(OC)c1/C=N/NC(=O)CCCCC(=O)NO | 0 | - | 0
C[C@@H]1CN([C@H](C)CO)C(=O)Cc2cc(NS(=O)(=O)c3cccs3)ccc2O[C@H]1CN(C)Cc1ccc(C(=O)Nc2ccccc2N)cc1 | 0 | - | 0
Cc1noc(C)c1S(=O)(=O)Nc1ccc2c(c1)CC(=O)N([C@H](C)CO)C[C@H](C)[C@H](CN(C)Cc1ccc(Oc3ccccc3)cc1)O2 | 0 | 0 | -
C[C@@H]1CN([C@@H](C)CO)C(=O)Cc2cc(NC(=O)Nc3ccc(F)cc3)ccc2O[C@@H]1CN(C)Cc1ccc(Cl)c(Cl)c1 | 0 | 0 | 66.6
NC(=O)COc1ccc(/C=N/NC(=O)c2cccc(C(=O)NO)c2)cc1 | 0 | - | 0
C[C@H](CO)N1C[C@H](C)[C@@H](CN(C)Cc2ccc(-c3ccccc3)cc2)Oc2c(NC(=O)c3ccncc3)cccc2C1=O | 0 | - | 57
C[C@H](CO)N1C[C@H](C)[C@H](CN(C)S(=O)(=O)c2cccs2)Oc2c(NC(=O)Nc3ccc(C(F)(F)F)cc3)cccc2C1=O | 0 | 0 | 84
COC(=O)CCCCCCC(=O)N/N=C/c1ccoc1 | 0 | 0 | 0
CC1(C)[C@H]2CC=C(/C=N\NC(=O)c3ccc(C(=O)NO)cc3)[C@@H]1C2 | 0 | 0 | 0
C[C@H](CO)N1C[C@H](C)[C@H](CN(C)Cc2ccc(-c3ccccc3)cc2)Oc2ccc(NC(=O)NC3CCCCC3)cc2CC1=O | 0 | - | 0
